Experimental data reported in paper PMC5473336 (Journal of medicinal chemistry, 2016).
Entries after “also recorded” stand apart in the source; their conditions may differ. Read-outs that look alike come from different tables or passages of the source.

Legend:
RAD51 [1] = target: T1, RAD51 (Homo sapiens, UniProt Q06609); experiment: Fluorescence polarization-based RAD51-DNA binding assay; settings: for ssDNA binding IC50: Stim: compound is a stimulator
T1 sequence (Q06609 1-339): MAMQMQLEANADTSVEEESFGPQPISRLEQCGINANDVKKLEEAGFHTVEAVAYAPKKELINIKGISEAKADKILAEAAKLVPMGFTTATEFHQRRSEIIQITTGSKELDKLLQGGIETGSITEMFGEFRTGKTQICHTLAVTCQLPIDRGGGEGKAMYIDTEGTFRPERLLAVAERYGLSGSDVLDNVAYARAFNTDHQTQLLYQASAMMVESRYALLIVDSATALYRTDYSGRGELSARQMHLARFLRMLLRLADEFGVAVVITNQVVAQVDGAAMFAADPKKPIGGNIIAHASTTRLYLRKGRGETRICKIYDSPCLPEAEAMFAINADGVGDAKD

293-DR-GFP cells [2] = experiment: DR-GFP assay of cellular HR activity; type: cell-based, human; settings: 24 h, relative to 1 and 8
[3] = Stability on exposure to air; type: physicochemical; settings: room temperature; oxidizes to compound 8
RAD51 [4] = target: T1, RAD51; experiment: Gel-based D-loop assay; type: biochemical
293-SA-GFP cells [5] = experiment: Single-strand annealing; type: cell-based, human; settings: concentration range that inhibits HR, 24 h post-transfection
Procedure, shortened: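 Cells electroporated in Opti-MEM with 37.5 μg/mL I-SceI plasmid (pCBASce) or empty pCAGGS vector at 325 V, 975 μF. Then seeded in complete DMEM + 0.5% DMSO with compound and grown out 24 h. Harvested into PBS with 1 μg/mL 7-AAD for flow cytometry, gating out dead/apoptotic cells by size, shape and 7-AAD. Read-out is the GFP-positive fraction of live cells; three replicates, standard error.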

293-DR-GFP cells [6] = experiment: RAD51 cytological focus formation after irradiation; type: cell-based, human; settings: IR-induced, 8 h time course
[7] = target: T2, S. cerevisiae Rad51 and Rad52 proteins (Saccharomyces cerevisiae, UniProt P25454); experiment: Gel-based D-loop assay with yeast recombinase; type: biochemical; settings: selectivity versus human RAD51
T2 sequence (P25454 1-400): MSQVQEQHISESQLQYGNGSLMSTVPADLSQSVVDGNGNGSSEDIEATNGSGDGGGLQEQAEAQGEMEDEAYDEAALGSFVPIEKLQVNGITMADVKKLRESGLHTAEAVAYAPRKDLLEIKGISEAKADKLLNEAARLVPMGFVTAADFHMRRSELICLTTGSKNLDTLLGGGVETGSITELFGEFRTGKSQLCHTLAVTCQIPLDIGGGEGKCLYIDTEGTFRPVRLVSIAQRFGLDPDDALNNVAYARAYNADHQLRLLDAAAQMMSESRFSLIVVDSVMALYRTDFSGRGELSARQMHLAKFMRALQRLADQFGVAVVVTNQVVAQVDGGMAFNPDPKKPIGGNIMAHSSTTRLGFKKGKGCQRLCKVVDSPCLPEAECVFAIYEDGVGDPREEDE

E. coli RecA protein = E. coli RecA protein (Escherichia coli, UniProt P0A7G6); experiment: Gel-based D-loop assay with bacterial recombinase; type: biochemical; settings: selectivity versus human RAD51
[8] = tested on: U2OS, PC-3, and MCF-7 tumor cell lines; experiment: Clonogenic survival assay after ionizing radiation; type: cell-based; settings: compound given immediately after irradiation, for the duration of outgrowth
Procedure, shortened: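 X-ray irradiation at 1.5 Gy/min of subconfluent flask cultures, then trypsinized and seeded at 1000–1500 cells/well in complete medium with 0.5% DMSO plus compound at the indicated dose. Grown 7–11 days until colonies reached at least 50 cells, then fixed and stained in 6% glutaraldehyde + 0.5% crystal violet. Colonies counted automatically. PC-3 kept in DMEM:F12 (1:1), 10% FCS, penicillin/streptomycin.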

293-SA-GFP cells [9] = settings: previously demonstrated; cited from earlier work

Chain of E. coli RecA protein (P0A7G6 whole entry): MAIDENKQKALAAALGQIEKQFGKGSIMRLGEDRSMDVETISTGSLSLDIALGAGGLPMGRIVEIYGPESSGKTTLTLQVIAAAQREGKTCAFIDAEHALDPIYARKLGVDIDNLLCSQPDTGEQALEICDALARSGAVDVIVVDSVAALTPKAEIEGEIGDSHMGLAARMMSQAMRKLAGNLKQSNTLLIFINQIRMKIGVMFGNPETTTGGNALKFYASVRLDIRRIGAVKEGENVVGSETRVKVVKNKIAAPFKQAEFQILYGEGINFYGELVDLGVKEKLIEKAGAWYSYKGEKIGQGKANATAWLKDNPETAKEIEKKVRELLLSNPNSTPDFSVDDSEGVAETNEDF

Compound | influence on RAD51-ssDNA binding (in words) (RAD51 [1]) | ssDNA binding IC50 (RAD51 [1]) | D-loop inhibitory activity (in words) (RAD51 [4]) | further results
COc1ccc2c(c1)NC(c1ccc(N(C)C)cc1)c1cccn1-2 (racemic) [Compound 7, 4-(7-Methoxy-4,5-dihydropyrrolo[1,2-a][13]quinoxalin-4-yl)-N,N-dimethylaniline] | significant stimulatory activity | Stim |  | Emax (RAD51 [1]; read-out: ssDNA binding max effect, ↑ compound stimulates RAD51-ssDNA binding): 47 ± 33%; inhibitory activity in cell-based HR assay (in words) (293-DR-GFP cells [2]): comparable to that of 1 and 8; stability when exposed to air (in words) [3]: not stable
COc1ccc2c(c1)nc(-c1ccc(N(C)C)cc1)c1cccn12 [Compound 8, 4-(7-Methoxypyrrolo[1,2-a]quinoxalin-4-yl)-N,N-dimethylaniline] |  | Stim |  | 
CN(C)c1ccc(-c2nc3ccccc3n3cccc23)cc1 [Compound 9a, N,N-Dimethyl-4-(pyrrolo[1,2-a]quinoxalin-4-yl)aniline] | modest influence | Stim | allow for D-loop inhibition | 
O=[N+]([O-])c1cccc(-c2nc3ccccc3n3cccc23)c1 [Compound 9b, 4-(3-Nitrophenyl)pyrrolo[1,2-a]quinoxaline] | modest influence |  |  | 
Nc1cccc(-c2nc3ccccc3n3cccc23)c1 [Compound 9c, 3-(Pyrrolo[1,2-a]quinoxalin-4-yl)aniline] |  |  | decreased | 
Oc1ccc(-c2nc3ccccc3n3cccc23)cc1 [Compound 9d, 4-(Pyrrolo[1,2-a]quinoxalin-4-yl)phenol] |  |  | significantly decreased | 
FC(F)(F)Oc1ccc(-c2nc3ccccc3n3cccc23)cc1 [Compound 9e, 4-(4-(Trifluoromethoxy)phenyl)pyrrolo[1,2-a]quinoxaline] |  | Stim | significantly decreased | 
O=[N+]([O-])c1ccc(-c2nc3ccccc3n3cccc23)cc1 [Compound 9f, 4-(4-Nitrophenyl)pyrrolo[1,2-a]quinoxaline] |  |  | significantly decreased | 
Nc1ccc(-c2nc3ccccc3n3cccc23)cc1 [Compound 9g, 4-(Pyrrolo[1,2-a]quinoxalin-4-yl)aniline] |  |  | allow for D-loop inhibition | 
CCNc1ccc(-c2nc3ccccc3n3cccc23)cc1 [Compound 9h, N-Ethyl-4-(pyrrolo[1,2-a]quinoxalin-4-yl)aniline] | almost no impact |  | allow for D-loop inhibition | effect on SSA activity (in words) (293-SA-GFP cells [5]): does not stimulate SSA; appearance of RAD51 subnuclear foci in response to DNA damage (in words) (293-DR-GFP cells [6]): does not inhibit; inhibition of D-loop activity of Saccharomyces cerevisiae Rad51 (in words) [7]: no significant inhibition; inhibition of D-loop activity of Escherichia coli RecA (in words) (E. coli RecA protein): no significant inhibition; sensitization of cancer cells to radiation, clonogenic survival (in words) [8]: significantly sensitizes
c1ccc2c(c1)nc(-c1ccc(N3CCCC3)cc1)c1cccn12 [Compound 9i, 4-(4-(Pyrrolidin-1-yl)phenyl)pyrrolo[1,2-a]quinoxaline] | modest influence | Stim | significantly decreased | 
c1ccc2c(c1)nc(-c1ccc(N3CCOCC3)cc1)c1cccn12 [Compound 9j, 4-(4-(Pyrrolo[1,2-a]quinoxalin-4-yl)phenyl)morpholine] |  |  | allow for D-loop inhibition | 
c1cncc(-c2nc3ccccc3n3cccc23)c1 [Compound 11a, 4-(Pyridin-3-yl)pyrrolo[1,2-a]quinoxaline] |  |  | moderate | 
c1ccc2c(c1)nc(-c1ccncc1)c1cccn12 [Compound 11b, 4-(Pyridin-4-yl)pyrrolo[1,2-a]quinoxaline] |  |  | moderate | 
C1=C(c2nc3ccccc3n3cccc23)CCCC1 [Compound 11c, 4-(Cyclohex-1-en-1-yl)pyrrolo[1,2-a]quinoxaline] | modest influence | Stim | weak | 
c1ccc2c(-c3nc4ccccc4n4cccc34)cccc2c1 [Compound 11d, 4-(Naphthalen-1-yl)pyrrolo[1,2-a]quinoxaline] | modest influence | Stim | weak | 
COc1ccc2c(c1)nc(-c1ccc(O)cc1)c1cccn12 [Compound 12a, 4-(7-Methoxypyrrolo[1,2-a]quinoxalin-4-yl)phenol] | relatively strong ssDNA binding inhibition |  |  | 
COc1ccc2c(c1)nc(-c1ccc([N+](=O)[O-])cc1)c1cccn12 [Compound 12b, 7-Methoxy-4-(4-nitrophenyl)pyrrolo[1,2-a]quinoxaline] | stimulators | Stim |  | 
COc1ccc2c(c1)nc(-c1ccc(N)cc1)c1cccn12 [Compound 12c, 4-(7-Methoxypyrrolo[1,2-a]quinoxalin-4-yl)aniline] | only weakly influenced |  |  | 
Nc1ccc(-c2nc3cc(O)ccc3n3cccc23)cc1 [Compound 12f, 4-(4-Aminophenyl)pyrrolo[1,2-a]quinoxalin-7-ol] | modest effects |  |  | inhibitory activity in cell-based HR assay (in words) (293-DR-GFP cells [2]): comparable or slightly less inhibitory activity
CN(C)c1ccc(-c2nc3cc(O)ccc3n3cccc23)cc1 [Compound 12g, 4-(4-(Dimethylamino)phenyl)pyrrolo[1,2-a]quinoxalin-7-ol] | only weakly influenced | Stim |  | inhibitory activity in cell-based HR assay (in words) (293-DR-GFP cells [2]): comparable or slightly less inhibitory activity
CN(C)c1ccc(-c2nc3cc(F)ccc3n3cccc23)cc1 [Compound 12j, 4-(7-Fluoropyrrolo[1,2-a]quinoxalin-4-yl)-N,N-dimethylaniline] |  | Stim | nearly absent | 
CN(C)c1ccc(-c2nc3cc(F)c(F)cc3n3cccc23)cc1 [Compound 12m, 4-(7,8-Difluoropyrrolo[1,2-a]quinoxalin-4-yl)-N,N-dimethylaniline] |  | Stim | nearly absent | 
COc1ccc2c(c1)nc(-c1cccnc1)c1cccn12 [Compound 13a, 7-Methoxy-4-(pyridin-3-yl)pyrrolo[1,2-a]quinoxaline] |  |  | slight improvement | 
Oc1ccc2c(c1)nc(-c1cccnc1)c1cccn12 [Compound 13b, 4-(Pyridin-3-yl)pyrrolo[1,2-a]quinoxalin-7-ol] |  |  | slight improvement | 
CCCOc1ccc2c(c1)nc(-c1ccc(N)cc1)c1cccn12 [Compound 15a, 4-(7-Propoxypyrrolo[1,2-a]quinoxalin-4-yl)aniline] | stimulators | Stim |  | 
Nc1ccc(-c2nc3cc(OCCF)ccc3n3cccc23)cc1 [Compound 15b, 4-(7-(2-Fluoroethoxy)pyrrolo[1,2-a]quinoxalin-4-yl)aniline] | stimulators; also recorded: modest effects | Stim |  | 
CN(C)c1ccc(-c2nc3cc(OC(C)(C)C(N)=O)ccc3n3cccc23)cc1 [Compound 16, 2-((4-(4-(Dimethylamino)phenyl)pyrrolo[1,2-a]quinoxalin-7-yl)-oxy)-2-methylpropanamide] | stimulators | Stim |  | 
O=C1C(Cl)=C(N2CCOCC2)C(=O)N1c1ccc(Cl)c(Cl)c1 [RI-1] |  |  |  | effect on SSA activity (in words) (293-SA-GFP cells [9]): elevated levels of SSA activity
